Measurements reported in publication PMC3076536 (Journal of the American Chemical Society, 2011).
pIC50: −log10 of the molar value.

Experiments:
[1] = biological target: T1, GSK3α (Homo sapiens, UniProt P49840); assay: Radioactive [γ-33P]ATP kinase activity assay, GSK3α; assay type: biochemical
Procedure, shortened: (§1)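 Commercial human kinase and substrate were used, except the PAK1 kinase domain (residues 249–545), which was expressed and purified in-house. Serial inhibitor concentrations were preincubated 15 min with kinase and substrate in 20 mM MOPS pH 7.0, 30 mM MgCl₂, 0.8 μg/μL BSA and 5% DMSO. The reaction was started with ATP (final 100 μM) plus [γ-³³P]ATP. Reactions were spotted on P81 paper, washed and scintillation-counted. IC50 was the concentration giving background-corrected CPM at 50% of control.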

[2] = biological target: PAK1 kinase domain (residues 249 to 545) (Homo sapiens, UniProt Q13153); assay: Radioactive [γ-33P]ATP kinase activity assay, PAK1; assay type: biochemical; details: read-out: IC50 PAK1; 100 μM ATP
Procedure, shortened: as §1

[3] = biological target: T2, PIM1 (Homo sapiens, UniProt P11309); assay: Radioactive [γ-33P]ATP kinase activity assay, PIM1; assay type: biochemical; details: read-out: IC50 PIM1; 100 μM ATP
Procedure, shortened: as §1

[4] = biological target: DAPK1 (Homo sapiens, UniProt P53355); assay: Radioactive [γ-33P]ATP kinase activity assay, DAPK1; assay type: biochemical; details: read-out: IC50 DAPK1; 100 μM ATP
Procedure, shortened: as §1

[5] = biological target: MLCK; assay: Radioactive [γ-33P]ATP kinase activity assay, MLCK; assay type: biochemical, human; details: read-out: IC50 MLCK; 100 μM ATP
Procedure, shortened: as §1

[6] = biological target: FLT4 (Homo sapiens, UniProt P35916); assay: Radioactive [γ-33P]ATP kinase activity assay, FLT4; assay type: biochemical; details: read-out: IC50 FLT4; 100 μM ATP
Procedure, shortened: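 Radiometric assay with commercial human FLT4 and substrate. Serial inhibitor concentrations were preincubated 45 min with kinase and substrate in 20 mM MOPS pH 7.0, 30 mM MgCl₂, 0.8 μg/μL BSA and 5% DMSO. The reaction was started with ATP (final 100 μM) containing [γ-³³P]ATP. Reactions were stopped on P81 paper, washed and scintillation-counted. IC50 was the concentration giving 50% of control CPM after background correction.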

[7] = biological target: T3, GSK3β (Homo sapiens, UniProt P49841); assay: Radioactive [γ-33P]ATP kinase activity assay, GSK3β; assay type: biochemical; details: read-out: IC50 GSK3β; 100 μM ATP
Procedure, shortened: as §1

[8] = biological target: T1, GSK3α; assay: Millipore KinaseProfiler single-concentration screen, GSK3α; assay type: biochemical; details: compound 10 nM, 10 μM ATP
Procedure, shortened: (§2)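 Single-concentration screen on a commercial panel of human wild-type kinases. Test compound was at 10 nM with 10 μM ATP. Only kinases whose assay concentration was at or below the inhibitor concentration were included, giving 102 kinases. Percentage kinase activity was measured in duplicate and averaged.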

[9] = biological target: T2, PIM1; assay: Millipore KinaseProfiler single-concentration screen, PIM1; assay type: biochemical; details: compound 10 nM, 10 μM ATP
Procedure, shortened: as §2

[10] = biological target: CLK2 (Homo sapiens, UniProt P49760); assay: Millipore KinaseProfiler single-concentration screen, CLK2; assay type: biochemical; details: compound 10 nM, 10 μM ATP
Procedure, shortened: as §2

[11] = biological target: T3, GSK3β; assay: Millipore KinaseProfiler single-concentration screen, GSK3β; assay type: biochemical; details: compound 10 nM, 10 μM ATP
Procedure, shortened: as §2

[12] = tested on: panels of human wild type protein kinases; assay: Millipore KinaseProfiler selectivity profile over whole panel; assay type: biochemical; details: compound 10 nM, 10 μM ATP, panel of 102 kinases
Procedure, shortened: as §2

T1 sequence (P49840 whole entry, the tested form may be a part): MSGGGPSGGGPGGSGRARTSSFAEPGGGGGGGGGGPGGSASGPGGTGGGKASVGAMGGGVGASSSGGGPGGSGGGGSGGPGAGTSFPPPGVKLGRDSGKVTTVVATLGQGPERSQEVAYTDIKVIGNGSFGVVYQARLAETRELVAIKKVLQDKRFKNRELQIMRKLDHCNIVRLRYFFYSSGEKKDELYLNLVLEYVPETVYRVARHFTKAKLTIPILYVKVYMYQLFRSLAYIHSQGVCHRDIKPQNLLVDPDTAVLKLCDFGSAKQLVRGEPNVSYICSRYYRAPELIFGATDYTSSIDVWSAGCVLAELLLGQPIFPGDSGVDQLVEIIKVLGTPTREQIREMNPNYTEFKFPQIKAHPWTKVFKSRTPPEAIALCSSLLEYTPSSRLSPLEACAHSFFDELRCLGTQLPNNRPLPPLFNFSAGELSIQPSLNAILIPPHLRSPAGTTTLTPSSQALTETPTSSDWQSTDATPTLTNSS
T3 sequence (P49841 whole entry): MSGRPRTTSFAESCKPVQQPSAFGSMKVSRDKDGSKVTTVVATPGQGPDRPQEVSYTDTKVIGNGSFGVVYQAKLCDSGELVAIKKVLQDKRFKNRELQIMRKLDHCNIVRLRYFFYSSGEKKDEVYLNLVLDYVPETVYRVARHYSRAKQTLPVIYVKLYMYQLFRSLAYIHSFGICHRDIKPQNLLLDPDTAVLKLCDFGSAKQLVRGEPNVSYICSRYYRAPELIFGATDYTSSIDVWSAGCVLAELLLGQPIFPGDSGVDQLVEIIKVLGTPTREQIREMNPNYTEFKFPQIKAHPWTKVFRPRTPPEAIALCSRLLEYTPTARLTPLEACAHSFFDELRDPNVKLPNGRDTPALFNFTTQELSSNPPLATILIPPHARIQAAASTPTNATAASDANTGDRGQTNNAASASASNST
T2 sequence (P11309 whole entry): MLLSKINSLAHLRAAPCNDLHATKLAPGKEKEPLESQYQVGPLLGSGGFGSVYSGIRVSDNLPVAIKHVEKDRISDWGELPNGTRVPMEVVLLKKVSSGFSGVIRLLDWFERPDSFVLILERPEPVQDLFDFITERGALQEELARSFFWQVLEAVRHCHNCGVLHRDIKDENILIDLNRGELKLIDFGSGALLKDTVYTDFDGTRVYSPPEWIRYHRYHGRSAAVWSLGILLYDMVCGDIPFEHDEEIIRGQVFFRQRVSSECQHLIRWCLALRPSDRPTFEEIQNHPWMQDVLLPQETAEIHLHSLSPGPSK
Sequence of PAK1 kinase domain (residues 249 to 545) (Q13153 249-545): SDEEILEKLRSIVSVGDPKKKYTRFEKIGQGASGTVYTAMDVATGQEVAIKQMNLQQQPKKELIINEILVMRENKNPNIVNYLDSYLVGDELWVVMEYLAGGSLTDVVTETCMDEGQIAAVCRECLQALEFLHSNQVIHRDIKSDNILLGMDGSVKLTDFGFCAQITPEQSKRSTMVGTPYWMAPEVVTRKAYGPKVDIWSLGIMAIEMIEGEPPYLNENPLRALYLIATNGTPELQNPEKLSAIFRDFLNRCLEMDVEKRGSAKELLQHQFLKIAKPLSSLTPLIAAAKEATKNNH
Sequence of CLK2 (P49760 whole entry): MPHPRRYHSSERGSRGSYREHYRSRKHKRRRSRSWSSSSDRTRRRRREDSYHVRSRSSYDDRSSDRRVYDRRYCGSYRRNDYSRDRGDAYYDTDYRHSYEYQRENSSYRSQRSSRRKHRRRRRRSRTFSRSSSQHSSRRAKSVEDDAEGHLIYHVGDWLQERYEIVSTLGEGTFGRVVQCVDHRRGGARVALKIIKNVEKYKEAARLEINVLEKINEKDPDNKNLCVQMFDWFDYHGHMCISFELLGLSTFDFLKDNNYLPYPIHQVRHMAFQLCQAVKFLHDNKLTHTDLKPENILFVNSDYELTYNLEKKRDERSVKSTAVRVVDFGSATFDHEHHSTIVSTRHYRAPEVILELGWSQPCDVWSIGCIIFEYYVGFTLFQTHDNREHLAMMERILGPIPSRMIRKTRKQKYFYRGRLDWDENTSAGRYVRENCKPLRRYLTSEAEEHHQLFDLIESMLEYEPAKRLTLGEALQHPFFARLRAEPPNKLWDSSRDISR
Sequence of FLT4 (P35916 25-1363): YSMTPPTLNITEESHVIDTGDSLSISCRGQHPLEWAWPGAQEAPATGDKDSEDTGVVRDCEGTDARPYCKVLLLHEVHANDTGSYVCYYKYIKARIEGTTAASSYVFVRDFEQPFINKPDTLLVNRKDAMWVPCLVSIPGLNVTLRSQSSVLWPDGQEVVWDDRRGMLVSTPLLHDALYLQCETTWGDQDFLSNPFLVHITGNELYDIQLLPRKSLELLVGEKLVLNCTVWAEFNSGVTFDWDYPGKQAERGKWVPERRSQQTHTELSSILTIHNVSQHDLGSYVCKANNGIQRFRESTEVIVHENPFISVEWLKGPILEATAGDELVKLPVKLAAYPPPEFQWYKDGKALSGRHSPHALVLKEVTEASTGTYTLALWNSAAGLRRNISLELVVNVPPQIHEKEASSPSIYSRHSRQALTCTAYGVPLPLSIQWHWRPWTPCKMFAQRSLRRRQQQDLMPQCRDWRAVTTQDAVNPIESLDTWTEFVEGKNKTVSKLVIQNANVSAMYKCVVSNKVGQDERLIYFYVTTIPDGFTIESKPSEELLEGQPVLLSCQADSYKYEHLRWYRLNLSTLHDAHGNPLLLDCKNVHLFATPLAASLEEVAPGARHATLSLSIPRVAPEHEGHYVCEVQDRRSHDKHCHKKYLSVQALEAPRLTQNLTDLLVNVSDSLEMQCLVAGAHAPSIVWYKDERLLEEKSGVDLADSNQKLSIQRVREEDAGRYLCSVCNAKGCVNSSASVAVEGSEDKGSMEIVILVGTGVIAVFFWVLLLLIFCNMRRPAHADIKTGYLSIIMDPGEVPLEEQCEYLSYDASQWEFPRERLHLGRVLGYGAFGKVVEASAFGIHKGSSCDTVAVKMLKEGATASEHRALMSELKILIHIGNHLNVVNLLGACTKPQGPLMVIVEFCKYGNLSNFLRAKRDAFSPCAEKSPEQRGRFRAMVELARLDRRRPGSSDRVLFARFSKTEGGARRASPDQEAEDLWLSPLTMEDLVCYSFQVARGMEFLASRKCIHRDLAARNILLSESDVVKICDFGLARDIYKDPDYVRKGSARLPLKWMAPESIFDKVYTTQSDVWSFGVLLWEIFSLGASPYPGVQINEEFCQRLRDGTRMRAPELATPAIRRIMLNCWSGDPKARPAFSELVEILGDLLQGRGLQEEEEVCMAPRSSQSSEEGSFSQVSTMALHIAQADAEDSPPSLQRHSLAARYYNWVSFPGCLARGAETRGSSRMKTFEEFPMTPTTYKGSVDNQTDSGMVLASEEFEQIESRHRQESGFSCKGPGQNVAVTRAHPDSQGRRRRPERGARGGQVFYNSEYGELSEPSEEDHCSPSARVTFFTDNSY
Sequence of DAPK1 (P53355 whole entry): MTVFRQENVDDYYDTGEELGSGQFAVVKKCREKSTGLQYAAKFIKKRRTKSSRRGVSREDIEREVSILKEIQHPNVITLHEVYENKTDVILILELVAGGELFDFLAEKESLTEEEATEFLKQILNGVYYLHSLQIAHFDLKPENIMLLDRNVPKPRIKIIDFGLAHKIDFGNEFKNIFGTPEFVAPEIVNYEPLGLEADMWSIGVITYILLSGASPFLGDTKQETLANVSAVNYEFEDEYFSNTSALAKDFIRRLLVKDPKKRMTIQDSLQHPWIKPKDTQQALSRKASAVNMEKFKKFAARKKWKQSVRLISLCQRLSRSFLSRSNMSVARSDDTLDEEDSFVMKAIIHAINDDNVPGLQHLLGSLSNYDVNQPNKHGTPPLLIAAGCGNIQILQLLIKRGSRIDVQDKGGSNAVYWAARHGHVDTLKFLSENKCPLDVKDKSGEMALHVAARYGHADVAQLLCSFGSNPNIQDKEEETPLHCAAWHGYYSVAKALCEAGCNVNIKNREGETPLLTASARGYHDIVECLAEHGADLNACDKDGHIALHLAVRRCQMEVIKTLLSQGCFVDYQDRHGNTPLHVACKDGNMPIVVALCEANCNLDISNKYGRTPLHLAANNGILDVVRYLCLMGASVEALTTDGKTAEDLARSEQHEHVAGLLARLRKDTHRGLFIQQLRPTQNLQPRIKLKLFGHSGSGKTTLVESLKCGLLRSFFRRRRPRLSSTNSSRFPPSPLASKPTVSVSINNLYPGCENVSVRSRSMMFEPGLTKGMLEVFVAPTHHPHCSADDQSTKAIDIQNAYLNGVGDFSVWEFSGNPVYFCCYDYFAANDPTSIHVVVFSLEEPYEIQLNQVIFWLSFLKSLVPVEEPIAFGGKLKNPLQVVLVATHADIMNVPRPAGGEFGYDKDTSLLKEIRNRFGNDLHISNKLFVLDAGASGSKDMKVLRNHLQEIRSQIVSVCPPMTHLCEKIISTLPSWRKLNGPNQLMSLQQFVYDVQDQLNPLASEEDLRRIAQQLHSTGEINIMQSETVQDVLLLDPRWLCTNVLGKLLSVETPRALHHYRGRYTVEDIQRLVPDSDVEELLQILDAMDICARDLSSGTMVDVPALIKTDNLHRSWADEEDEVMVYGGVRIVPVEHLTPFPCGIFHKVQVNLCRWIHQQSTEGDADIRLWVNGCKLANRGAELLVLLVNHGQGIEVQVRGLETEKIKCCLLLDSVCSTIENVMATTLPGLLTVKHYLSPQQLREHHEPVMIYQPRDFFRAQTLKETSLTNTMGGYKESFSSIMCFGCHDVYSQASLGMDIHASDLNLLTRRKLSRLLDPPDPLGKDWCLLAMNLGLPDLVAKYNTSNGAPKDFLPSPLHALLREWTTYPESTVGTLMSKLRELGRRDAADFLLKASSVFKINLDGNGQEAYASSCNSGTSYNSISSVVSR

SMILES: Nc1cnc2c(c1)c1c(c3c4ccccc4[n-]c23)C(=O)NC1=O.[C-]#[O+].[Cl][Ru+3].[NH-]Cc1ccccn1 [Λ-OS1]
- IC50 value ratio of GSK3α/PAK1 ([1]; 100 μM ATP): < 0.000009
- selectivity for the α- over β-isoform of GSK3 ([1]; IC50 ratio, 100 μM ATP): ca. 7 fold
- lower IC50 value compared to respective pyridocarbazole ligand, GSK3α ([1]; metal complex vs free ligand): 8890 fold
- pIC50 ([1]; read-out: IC50 GSK3α, 100 μM ATP): 9.05
- pIC50 [2]: < 4.00
- pIC50 [3]: 7.85
- pIC50 [4]: 4.64
- pIC50 [5]: 7.66
- pIC50 [6]: 5.93
- pIC50 [7]: 8.22
- residual activity GSK3α [8]: 6%
- residual activity PIM1 [9]: 13%
- residual activity CLK2 [10]: 33%
- residual activity GSK3β [11]: 58%
- number of kinases out of 102 with activity higher than 75% [12]: 98
